Test results as given in ChEMBL document CHEMBL4024792, “(N-Hydroxycarbonylbenylamino)quinolines as Selective Histone Deacetylase 6 Inhibitors Suppress Growth of Multiple Myeloma in Vitro and in Vivo” (J Med Chem, 2018).

What was measured:
[1] = molecular target: T1, Protein deacetylase HDAC6 (Homo sapiens) (UniProt Q9UBN7); assay: Inhibition of HDAC6 in human NCI-H929 cells assessed as increase in acetylated tubulin level by immunoblot analysis relative to control; format: cell-based
T1 sequence (whole entry): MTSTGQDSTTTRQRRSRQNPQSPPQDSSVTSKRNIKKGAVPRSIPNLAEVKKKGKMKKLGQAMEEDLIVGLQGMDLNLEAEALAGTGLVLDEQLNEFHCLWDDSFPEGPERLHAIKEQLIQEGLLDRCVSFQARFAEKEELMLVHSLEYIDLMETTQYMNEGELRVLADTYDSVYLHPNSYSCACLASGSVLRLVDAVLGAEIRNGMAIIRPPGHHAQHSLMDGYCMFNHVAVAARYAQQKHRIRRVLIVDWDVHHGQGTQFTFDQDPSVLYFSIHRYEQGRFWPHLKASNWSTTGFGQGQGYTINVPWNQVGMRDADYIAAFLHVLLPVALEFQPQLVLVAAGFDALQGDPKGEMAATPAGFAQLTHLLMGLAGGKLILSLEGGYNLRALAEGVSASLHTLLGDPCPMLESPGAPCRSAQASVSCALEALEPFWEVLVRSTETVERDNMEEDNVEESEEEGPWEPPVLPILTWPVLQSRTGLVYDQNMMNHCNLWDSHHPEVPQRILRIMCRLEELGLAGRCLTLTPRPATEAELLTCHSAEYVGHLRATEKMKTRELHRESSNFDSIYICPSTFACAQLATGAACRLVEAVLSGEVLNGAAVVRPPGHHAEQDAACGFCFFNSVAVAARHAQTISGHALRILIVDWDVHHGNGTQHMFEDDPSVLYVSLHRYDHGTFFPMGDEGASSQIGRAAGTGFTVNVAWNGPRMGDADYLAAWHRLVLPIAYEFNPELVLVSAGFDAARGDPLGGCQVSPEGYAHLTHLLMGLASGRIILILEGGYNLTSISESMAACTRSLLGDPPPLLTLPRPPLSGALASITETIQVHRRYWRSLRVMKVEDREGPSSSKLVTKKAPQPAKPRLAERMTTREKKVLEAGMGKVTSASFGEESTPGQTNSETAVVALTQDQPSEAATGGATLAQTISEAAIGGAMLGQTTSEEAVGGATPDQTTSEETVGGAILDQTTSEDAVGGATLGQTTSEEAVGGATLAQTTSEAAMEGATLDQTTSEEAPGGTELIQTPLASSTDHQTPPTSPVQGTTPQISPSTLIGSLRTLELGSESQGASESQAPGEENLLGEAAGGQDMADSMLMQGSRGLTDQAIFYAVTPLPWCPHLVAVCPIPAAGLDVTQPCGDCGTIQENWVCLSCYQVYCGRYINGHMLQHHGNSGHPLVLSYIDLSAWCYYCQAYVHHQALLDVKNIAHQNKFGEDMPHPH
Procedure, shortened: (§1)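 Multiple myeloma cells harvested in Tris-HCl lysis buffer (pH 7.4) with protease and phosphatase inhibitors, then centrifuged 17,000 g for 30 min at 4 °C. Lysates immunoblotted with specific antibodies for acetylated α-tubulin. Signal detected by ECL on film.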

NCI-H929 = assay: Antiproliferative activity against human NCI-H929 cells after 48 hrs by SRB assay; format: functional; conditions: NCI-H929, 48 h
Procedure, shortened: (§2)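 Cells were exposed to test compounds at the indicated concentrations for 48 h. They were then fixed with 10% trichloroacetic acid, stained 30 min with 0.4% SRB in 1% AcOH, and washed with 1% AcOH. Bound dye was solubilized in 10 mM Tris base and OD read at 510 nm. Lines cultured in RPMI 1640 with 20% FBS and penicillin/streptomycin, 37°C, 5% CO2.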

[2] = molecular target: T1, Protein deacetylase HDAC6 (Homo sapiens); assay: Inhibition of HDAC6 in human U266 cells assessed as increase in acetylated tubulin level by immunoblot analysis relative to control; format: cell-based; procedure, shortened: as §1
Histone deacetylase 1 = Histone deacetylase 1 (Homo sapiens, UniProt Q13547); assay: Inhibition of full length recombinant human C-terminal FLAG/His-tagged HDAC1 expressed in baculovirus infected sf21 cells using RHK-K(Ac)-AMC as substrate after 60 mins by fluorescence assay
Histone deacetylase 8 = molecular target: T2, Histone deacetylase 8 (Homo sapiens, UniProt Q9BY41); assay: Inhibition of recombinant human C-terminal His-tagged/N-terminal Strep2-tagged HDAC8 (1 to 377 residues) expressed in insect cells using RHK-K(Ac)-AMC as substrate after 60 mins by fluorescence assay
T2 sequence (Q9BY41 whole entry): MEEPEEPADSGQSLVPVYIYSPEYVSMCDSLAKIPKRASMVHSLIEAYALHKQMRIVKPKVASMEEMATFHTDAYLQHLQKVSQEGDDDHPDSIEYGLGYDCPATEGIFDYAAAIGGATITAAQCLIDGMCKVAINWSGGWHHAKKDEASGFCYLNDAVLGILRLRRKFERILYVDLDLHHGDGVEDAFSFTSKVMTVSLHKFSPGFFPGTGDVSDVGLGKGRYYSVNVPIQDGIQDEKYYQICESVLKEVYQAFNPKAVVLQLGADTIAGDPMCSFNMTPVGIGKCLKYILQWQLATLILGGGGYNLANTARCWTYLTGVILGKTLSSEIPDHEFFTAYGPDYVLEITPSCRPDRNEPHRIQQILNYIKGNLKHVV

RPMI-8226 = assay: Antiproliferative activity against human RPMI8226 cells after 48 hrs by SRB assay; format: functional; conditions: RPMI-8226, 48 h; procedure, shortened: as §2
[3] = molecular target: T3, Protein deacetylase HDAC6 (Homo sapiens, UniProt Q9UBN7); assay: Inhibition of full length recombinant human N-terminal GST-tagged HDAC6 expressed in baculovirus infected insect cells using RHK-K(Ac)-AMC as substrate after 90 mins by fluorescence assay
T3 sequence (Q9UBN7 whole entry): T1 sequence (whole entry)

Histone deacetylase 4 = Histone deacetylase 4 (Homo sapiens, UniProt P56524); assay: Inhibition of recombinant human C-terminal His-tagged/N-terminal GST-tagged HDAC4 (627 to 1084 residues) expressed in insect cells using Boc-K(Ac)-AMC as substrate after 60 mins by fluorescence assay
Histone deacetylase 2 = Histone deacetylase 2 (Homo sapiens, UniProt Q92769); assay: Inhibition of full length recombinant human C-terminal GST-tagged HDAC2 expressed in baculovirus infected insect cells using RHK-K(Ac)-AMC as substrate after 60 mins by fluorescence assay
[4] = molecular target: T1, Protein deacetylase HDAC6 (Homo sapiens); assay: Inhibition of HDAC6 in human RPMI8226 cells assessed as increase in acetylated tubulin level by immunoblot analysis relative to control; format: cell-based; procedure, shortened: as §1
Histone deacetylase 9 = Histone deacetylase 9 (Homo sapiens, UniProt Q9UKV0); assay: Inhibition of HDAC9 (unknown origin)
U-266 = assay: Antiproliferative activity against human U266 cells after 48 hrs by SRB assay; format: functional; conditions: U-266, 48 h; procedure, shortened: as §2
[5] = Antiproliferative activity against human HS5 cells after 48 hrs by SRB assay; format: cell-based; procedure, shortened: as §2

Sequence of Histone deacetylase 9 (Q9UKV0 whole entry): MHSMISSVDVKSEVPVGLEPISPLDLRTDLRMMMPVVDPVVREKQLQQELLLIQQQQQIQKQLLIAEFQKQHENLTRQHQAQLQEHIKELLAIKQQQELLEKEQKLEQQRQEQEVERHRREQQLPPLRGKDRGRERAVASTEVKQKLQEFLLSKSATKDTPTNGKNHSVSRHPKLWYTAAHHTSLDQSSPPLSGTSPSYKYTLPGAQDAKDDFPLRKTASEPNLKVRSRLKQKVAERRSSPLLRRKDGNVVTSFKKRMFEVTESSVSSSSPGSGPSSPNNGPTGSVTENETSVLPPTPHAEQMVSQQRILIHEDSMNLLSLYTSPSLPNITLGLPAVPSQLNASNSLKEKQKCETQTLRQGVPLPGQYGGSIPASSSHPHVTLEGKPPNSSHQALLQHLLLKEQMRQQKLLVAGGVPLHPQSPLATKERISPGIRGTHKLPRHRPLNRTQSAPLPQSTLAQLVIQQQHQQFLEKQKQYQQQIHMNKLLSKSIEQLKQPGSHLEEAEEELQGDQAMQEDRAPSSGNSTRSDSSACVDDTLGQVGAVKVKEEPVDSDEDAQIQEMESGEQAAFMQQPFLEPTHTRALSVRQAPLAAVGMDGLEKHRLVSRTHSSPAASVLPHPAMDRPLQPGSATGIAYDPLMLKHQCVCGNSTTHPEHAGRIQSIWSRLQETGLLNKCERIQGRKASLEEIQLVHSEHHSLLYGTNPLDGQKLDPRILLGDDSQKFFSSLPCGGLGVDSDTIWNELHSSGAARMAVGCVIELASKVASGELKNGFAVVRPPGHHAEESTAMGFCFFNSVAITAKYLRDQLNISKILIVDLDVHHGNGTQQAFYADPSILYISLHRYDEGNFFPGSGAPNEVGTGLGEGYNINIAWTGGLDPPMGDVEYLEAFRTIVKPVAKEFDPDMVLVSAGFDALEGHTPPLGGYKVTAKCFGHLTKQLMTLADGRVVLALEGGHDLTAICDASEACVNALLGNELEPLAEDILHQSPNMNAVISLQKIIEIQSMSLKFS
Sequence of Histone deacetylase 2 (Q92769 whole entry): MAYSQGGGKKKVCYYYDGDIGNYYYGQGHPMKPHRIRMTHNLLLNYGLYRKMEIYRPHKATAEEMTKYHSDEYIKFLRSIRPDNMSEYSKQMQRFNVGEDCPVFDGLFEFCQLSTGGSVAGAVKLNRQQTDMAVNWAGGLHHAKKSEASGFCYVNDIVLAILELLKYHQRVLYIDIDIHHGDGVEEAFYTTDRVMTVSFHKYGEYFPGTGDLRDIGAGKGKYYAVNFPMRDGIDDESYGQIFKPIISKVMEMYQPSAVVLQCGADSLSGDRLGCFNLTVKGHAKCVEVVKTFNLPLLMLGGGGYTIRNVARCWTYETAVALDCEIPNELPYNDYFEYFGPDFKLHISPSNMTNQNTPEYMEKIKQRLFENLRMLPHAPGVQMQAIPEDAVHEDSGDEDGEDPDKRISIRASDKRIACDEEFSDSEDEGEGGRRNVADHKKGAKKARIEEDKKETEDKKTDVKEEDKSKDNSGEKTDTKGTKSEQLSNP
Sequence of Histone deacetylase 4 (P56524 whole entry, the tested form may be a part): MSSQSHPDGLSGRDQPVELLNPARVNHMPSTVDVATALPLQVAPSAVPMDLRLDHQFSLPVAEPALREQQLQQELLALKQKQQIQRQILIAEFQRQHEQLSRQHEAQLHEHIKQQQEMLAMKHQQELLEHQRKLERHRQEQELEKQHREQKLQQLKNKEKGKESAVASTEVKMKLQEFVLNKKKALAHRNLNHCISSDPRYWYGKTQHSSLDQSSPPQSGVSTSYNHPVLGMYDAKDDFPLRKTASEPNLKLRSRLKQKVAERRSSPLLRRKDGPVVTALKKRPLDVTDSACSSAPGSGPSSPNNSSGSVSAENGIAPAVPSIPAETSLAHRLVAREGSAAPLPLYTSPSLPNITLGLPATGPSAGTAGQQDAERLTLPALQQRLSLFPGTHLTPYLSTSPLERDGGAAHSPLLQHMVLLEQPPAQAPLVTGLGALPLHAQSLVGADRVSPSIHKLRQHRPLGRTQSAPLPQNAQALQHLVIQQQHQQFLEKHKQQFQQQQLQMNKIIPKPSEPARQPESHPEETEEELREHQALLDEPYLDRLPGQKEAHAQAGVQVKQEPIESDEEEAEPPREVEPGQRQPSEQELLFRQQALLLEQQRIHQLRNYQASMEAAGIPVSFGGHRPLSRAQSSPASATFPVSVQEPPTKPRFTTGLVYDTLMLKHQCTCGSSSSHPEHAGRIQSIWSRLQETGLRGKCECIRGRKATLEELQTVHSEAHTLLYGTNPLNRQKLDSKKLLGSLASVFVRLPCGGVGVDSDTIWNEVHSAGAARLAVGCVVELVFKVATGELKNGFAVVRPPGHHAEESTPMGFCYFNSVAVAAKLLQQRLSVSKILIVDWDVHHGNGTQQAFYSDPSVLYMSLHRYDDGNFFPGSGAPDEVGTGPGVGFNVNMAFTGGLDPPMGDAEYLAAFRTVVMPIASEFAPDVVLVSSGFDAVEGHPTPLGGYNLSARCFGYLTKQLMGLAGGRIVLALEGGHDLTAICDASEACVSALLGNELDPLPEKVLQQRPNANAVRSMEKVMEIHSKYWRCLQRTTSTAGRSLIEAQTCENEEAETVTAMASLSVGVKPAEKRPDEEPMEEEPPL
Sequence of Histone deacetylase 1 (Q13547 whole entry, the tested form may be a part): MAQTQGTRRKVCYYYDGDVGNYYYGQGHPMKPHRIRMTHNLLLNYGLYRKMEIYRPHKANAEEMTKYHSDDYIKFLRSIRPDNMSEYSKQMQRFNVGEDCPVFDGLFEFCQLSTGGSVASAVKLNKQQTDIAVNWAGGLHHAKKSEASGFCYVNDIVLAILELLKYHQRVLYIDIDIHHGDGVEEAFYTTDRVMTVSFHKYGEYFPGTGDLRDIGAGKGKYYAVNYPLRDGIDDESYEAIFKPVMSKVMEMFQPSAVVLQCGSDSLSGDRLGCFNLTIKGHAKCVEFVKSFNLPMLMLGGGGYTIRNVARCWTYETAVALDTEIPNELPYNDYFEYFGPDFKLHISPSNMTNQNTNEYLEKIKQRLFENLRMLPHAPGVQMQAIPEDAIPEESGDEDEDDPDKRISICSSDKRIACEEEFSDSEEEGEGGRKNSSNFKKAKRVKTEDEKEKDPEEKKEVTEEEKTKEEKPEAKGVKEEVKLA

Row | SMILES | inhibition [1] | GI50 (NCI-H929) | inhibition [2] | IC50 (Histone deacetylase 1) | IC50 (Histone deacetylase 8) | GI50 (RPMI-8226) | IC50 [3] | IC50 (Histone deacetylase 4) | IC50 (Histone deacetylase 2) | inhibition [4] | IC50 (Histone deacetylase 9) | GI50 (U-266) | GI50 at 48 h [5]
1 | O=C(NO)c1ccc(CNc2cccc3ncccc23)cc1 | Dose-dependent effect | 6.2 µM | Dose-dependent effect | 7.05 µM | 0.636 µM | 11 µM | 0.000795 µM | 4.82 µM | 8.61 µM | Dose-dependent effect | 1.92 µM | 28.4 µM | > 100 µM
2 | O=C(NO)c1ccc(CNc2cccc3cccnc23)cc1 | Dose-dependent effect | 9.14 µM | Dose-dependent effect | 9.55 µM | 1.19 µM | 7.49 µM | 0.000291 µM | 4.44 µM | 12.5 µM | Dose-dependent effect | 1.53 µM | 40.6 µM | > 100 µM
